# Assay results as given in PubChem BioAssay AID2237 (Johns Hopkins Ion Channel Center, 2010).
# The whole screen tested about 310,000 compounds, of which about 1,500 (0.48%) were called active.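 How the source made its calls: active means B-score above 5 SD of library B-scores, and initial fluorescence ratio not above library mean plus 5 SD; inactive means the rest.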 What follows is part of a selection rich in actives, with near analogues and random picks from the rest.
# Biological target: Short transient receptor potential channel 4 (Mus musculus) (UniProt Q9QUQ5)
# Assay: activators of mouse TRPC4 channel, primary screen, Fluo4 calcium, HEK293 TRPC4beta/mu-opioid cells (AID 2237);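 on B-score: positive B-score marks a calcium rise read as TRPC4 activation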
# Conditions: Fluo4 calcium fluorescence, at 10 µM; stronger effect = higher value
# Procedure, shortened: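 system = HEK293 cells stably co-expressing mouse TRPC4beta and mu-opioid receptor | schedule = Fluo4 dye loading 45 min at room temperature, 110 s recording | measure = B-scored integrated calcium fluorescence ratio | signal = Fluo4 calcium-sensitive dye fluorescence, kinetic, 1 Hz baseline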
# Chain of Short transient receptor potential channel 4 (Mus musculus) (Q9QUQ5 whole entry, looked up): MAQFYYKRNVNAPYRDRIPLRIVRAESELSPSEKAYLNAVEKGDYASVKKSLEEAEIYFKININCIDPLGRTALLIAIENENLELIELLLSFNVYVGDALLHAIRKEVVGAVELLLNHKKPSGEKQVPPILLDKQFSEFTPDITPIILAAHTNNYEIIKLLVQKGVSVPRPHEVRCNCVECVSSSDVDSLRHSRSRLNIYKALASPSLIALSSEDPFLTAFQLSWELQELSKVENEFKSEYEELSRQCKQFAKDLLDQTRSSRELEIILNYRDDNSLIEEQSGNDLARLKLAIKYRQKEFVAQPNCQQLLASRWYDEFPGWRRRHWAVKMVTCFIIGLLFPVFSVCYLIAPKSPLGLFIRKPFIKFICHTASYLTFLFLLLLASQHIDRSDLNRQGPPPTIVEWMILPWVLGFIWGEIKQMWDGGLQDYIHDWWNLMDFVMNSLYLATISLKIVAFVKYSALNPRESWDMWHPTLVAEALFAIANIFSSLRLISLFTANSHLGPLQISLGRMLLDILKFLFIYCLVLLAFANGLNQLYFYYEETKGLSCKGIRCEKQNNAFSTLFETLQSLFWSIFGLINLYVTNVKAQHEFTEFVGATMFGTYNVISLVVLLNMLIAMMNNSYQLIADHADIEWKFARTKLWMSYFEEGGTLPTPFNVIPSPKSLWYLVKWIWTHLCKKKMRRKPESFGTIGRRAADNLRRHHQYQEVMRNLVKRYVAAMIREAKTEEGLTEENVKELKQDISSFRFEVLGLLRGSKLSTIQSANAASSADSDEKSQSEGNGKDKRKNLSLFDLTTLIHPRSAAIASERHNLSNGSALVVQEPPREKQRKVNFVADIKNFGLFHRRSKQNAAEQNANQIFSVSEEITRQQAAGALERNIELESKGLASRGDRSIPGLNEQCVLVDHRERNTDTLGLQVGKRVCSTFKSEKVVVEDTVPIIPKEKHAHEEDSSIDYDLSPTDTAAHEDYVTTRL
row,SMILES,B-score
1,Cc1ccc(CNC(=O)c2c(-c3ccccc3)noc2C)cc1,inactive
2,Cc1cc(N2CCN(c3ccc(F)cc3)CC2)n2ncnc2n1,inactive
3,c1ccc(-c2ccccc2OCCN2CCCCC2)cc1,inactive
4,CCOc1ccc(CN2CCNC(=O)C2CC(=O)NCCCC2CCCC2)cc1 (centres undefined),inactive
5,CCN1C(=O)[C@H]2[C@@H](c3ccc(-c4ccc(OC)cc4)cc3)N[C@@](Cc3ccccc3)(C(=O)OC)[C@H]2C1=O,inactive
6,O=C(NNC(=O)C(O)c1ccccc1)NC1CCCCC1 (centres undefined),inactive
7,CC(=O)c1ccc(S(=O)(=O)Nc2ccc(-c3ccc4nncn4n3)cc2)cc1,inactive
8,CCc1cccc(C)c1NS(=O)(=O)c1cc(Br)cnc1N,inactive
9,COc1ccc(N(CC(=O)Nc2ccc(C)cc2C)S(=O)(=O)c2ccccc2[N+](=O)[O-])c(OC)c1,inactive
10,Cc1cc(-c2ccc(C)c(S(=O)(=O)NCCCN(Cc3ccccc3)C(C)C)c2)on1,127 (active)
11,O=C(CCc1ccccc1)NNC(=O)COc1ccc(Cl)cc1,inactive
12,COc1ccc(N2C(=O)NC(NS(=O)(=O)c3ccc(Cl)cc3)(C(F)(F)F)C2=O)cc1 (centres undefined),inactive
13,Cc1[nH]c2ccccc2c1-c1ccc(Cl)nn1,inactive
14,CSCc1nnc(NC(=O)c2ccc(S(=O)(=O)N3CCCCC3C)cc2)o1 (centres undefined),inactive
15,COc1cccc2cc(C(N)=O)/c(=N\NC(=O)c3ccccc3)oc12,inactive
16,C[C@]1(C(=O)NCCc2c[nH]c3ccccc23)C=C[C@@H](Cc2ccccc2)N1C(=O)c1ccccc1,inactive
17,CC(=O)Nc1nc2ccccc2n1Cc1ccc(C)cc1,inactive
18,CCOc1ccccc1CNS(=O)(=O)c1cc(-c2cc(C)no2)ccc1C,inactive
19,CCCc1nc2c(C)cc(-c3nc4ccccc4n3C)cc2n1Cc1ccc(-c2ccccc2C(=O)O)cc1,95 (active)
20,Cc1cc(C)c(C(=O)CSc2nc(C)cc(=O)[nH]2)c(C)c1,inactive
21,OCCC#Cc1ccc(CN2CCN(Cc3ccsc3)C(CCO)C2)cc1 (centres undefined),inactive
22,COc1ccc(C2CC(c3ccc(Cl)cc3Cl)Nc3nc(N)nn32)cc1OC (centres undefined),inactive

row,SMILES,B-score
1,NS(=O)(=O)c1ccc(CCNc2nc(C(F)(F)F)nc3ccccc23)cc1,inactive
2,S=c1nc(C23CC4CC(CC(C4)C2)C3)nc2sccn12,inactive
3,CCOc1ccc(N(CC(=O)NCCc2ccc(OC)cc2)S(C)(=O)=O)cc1,inactive
4,CN(C)C(=O)N1CCNCC1,inactive
5,CN(CCc1cn[nH]c1)C(=O)CC1C(=O)NCCN1Cc1cccc(Oc2ccccc2)c1 (centres undefined),inactive
6,Cc1ccc(OCC(=O)NCCCNC(=O)c2ccco2)cc1C,inactive
7,Cc1ccc(C(=O)NNC(=O)C(C)Oc2ccc3ccccc3c2)o1 (centres undefined),inactive
8,CN(C)CCCN(C(=O)c1ccc(S(=O)(=O)N2CCCc3ccccc32)cc1)c1nc2ccc(F)cc2s1,197 (active)
9,CCc1ccccc1NC(=O)c1cc(-c2ccc3c(c2)OCO3)on1,inactive
10,COc1ccc2c(c1)OC(O)(C(F)(F)C(F)F)CC2=O (centres undefined),82 (active)
11,COc1cc(SC#N)ccc1N=Cc1c(C)[nH]n(-c2ccc(C)cc2)c1=O,inactive
12,COc1ccccc1/C=N/N1CCN(Cc2ccccc2Cl)CC1,inactive
13,COC(=O)c1sc(-c2ccc(C(C)(C)C)cc2)cc1NC(=O)/C=C/C(=O)O,inactive
14,NC(=O)CSc1nnc(NC(=O)c2ccc3ccccc3c2)s1,inactive
15,COc1ccccc1N(CC(=O)N1CCCCC1)S(=O)(=O)c1ccccc1,56 (active)
16,O=c1[nH]c2ccccc2s1,inactive
17,O=C(c1c(F)cccc1Cl)N1CCN(c2ccccn2)CC1,inactive
18,COc1ccc(C[C@H]2CN3C(=NC[C@H]3C)N2CCNC(=O)CCC2CCCCC2)cc1,78 (active)
19,CCCOC1CCCN(Cc2cn(C)nc2-c2ccccc2F)C1 (centres undefined),inactive
20,COc1ccc(C(=O)NNC(=S)NC(=O)c2ccccc2)cc1,180 (active)
21,COc1ccccc1NC(=O)CC(NCCN(C)C)C(=O)O (centres undefined),inactive
22,CCC1CCCCN1CCCNC(=O)c1cc2c(Cl)nc3ccccc3c2s1 (centres undefined),inactive

row,SMILES,B-score
1,COc1ccc(C(=O)NC(=S)NNC(=O)CCc2ccccc2)cc1,96 (active)
2,COc1ccc(Cl)cc1C(=O)NNC(=O)c1nc2nc(C)cc(C)n2n1,inactive
3,CN(C)CCCN(C(=O)c1ccc(S(=O)(=O)N2CCCCCC2)cc1)c1nc2ccc(Br)cc2s1,inactive
4,COc1ccc(-n2nc(C(=O)NCC(=O)Nc3cccc(C)n3)c3ccccc3c2=O)cc1,inactive
5,CC(=O)NC1(c2ccc(F)cc2)CCN(C(=O)c2c(F)cccc2F)CC1,inactive
6,Cc1ccc(S(=O)(=O)NCCC(=O)NNC(=O)C2COc3ccccc3O2)cc1 (centres undefined),inactive
7,O=S1(=O)CC/C(=N\Nc2ccc(F)cc2)c2ccsc21,inactive
8,Cc1ccc(S(=O)(=O)N(Cc2cc3ccccc3[nH]c2=O)CC2CCCO2)cc1 (centres undefined),inactive
9,COc1ccc(-n2ncc3c(N4CCc5ccccc54)ncnc32)cc1,64 (active)
10,CC1(C)C=C2[C@H]3CC[C@@H]4[C@@]5(C)CCC(=O)C(C)(C)[C@@H]5CC[C@@]4(C)[C@]3(C)CC[C@@]2(C(=O)O)CC1,inactive
11,COc1ccc(CCN2C(=O)C3CC=C(C)CC3C2=O)cc1OC (centres undefined),inactive
12,O=C(CC(c1ccccc1)c1ccccc1)NCC(O)c1ccc([N+](=O)[O-])cc1 (centres undefined),inactive
13,CN(C)C(CNC(=O)Cc1ccc([N+](=O)[O-])cc1)c1ccccc1 (centres undefined),179 (active)
14,COc1ccc(C)cc1N(CC(=O)N1CCCC1)S(=O)(=O)c1ccccc1,inactive
15,Clc1ccc(-c2cc(-c3ccccn3)on2)c(Cl)c1,inactive
16,COc1ccccc1CCNS(=O)(=O)c1cc2c3c(c1)C(C)C(=O)N3CCC2 (centres undefined),inactive
17,CC1(C)CC(CNCCC(c2ccc(F)cc2)c2ccco2)CCO1 (centres undefined),inactive
18,CCOc1ccc(NS(=O)(=O)c2ccc(C(=O)NCC(c3ccccc3OC)N3CCCC3)cc2)cc1 (centres undefined),inactive
19,Cc1cc(-c2ccc(C)c(S(=O)(=O)NC(C)Cc3ccco3)c2)on1 (centres undefined),inactive
20,Cc1ccnc(NC(=O)CCNS(=O)(=O)c2ccc(C)c(C)c2)c1,inactive
21,CO/N=C/c1cn(-c2ccc(Cl)cc2)nn1,inactive
22,CC(=O)N1CCN(CC(c2ccccc2)c2ccccc2)CC1,inactive

row,SMILES,B-score
1,CC(=O)OC(C)C[N+](C)(C)C (centres undefined),57 (active)
2,O=C(CNS(=O)(=O)c1ccc(Br)s1)N1CCN(C(=O)c2ccco2)CC1,inactive
3,O=c1c2cc(Br)ccc2nc(-c2cccc(Cl)c2)n1O,121 (active)
4,Cc1ccc(C(=O)NCC(=O)OCC(=O)NC2CCCCCCC2)cc1,inactive
5,CCN(c1ccccc1)S(=O)(=O)c1ccc2[nH]c(=O)[nH]c2c1,inactive
6,S=C(Nc1ccc(Br)cc1)NC1CCN(Cc2ccccc2)CC1,inactive
7,OCCNCCOc1ccc(Cl)c(Cl)c1,70 (active)
8,CCCn1c(C2CCCN2c2nc(-c3ccc(C)cc3)cs2)nc2cc(Cl)c(N3CCCCC3)cc21 (centres undefined),inactive
9,CC(=O)N1CC2(C)CN(C(C)=O)CC(C)(C1)C2=O,inactive
10,CC1CC(C)CN(CCCNC(=O)c2csc3c2CCCCC3)C1 (centres undefined),97 (active)
11,CCOc1ccc(S(=O)(=O)NCCC(=O)NCC(C)(C)N2CCOCC2)cc1,inactive
12,CCOC(=O)c1cnn(Cc2ccccc2Cl)c1N,inactive
13,CCCN(CCC)CCCNC(=O)CNC(=O)c1nn(-c2ccc(OC)cc2)c(=O)c2ccccc12,93 (active)
14,CNc1[nH]ncc1[N+](=O)[O-],inactive
15,CN(C)CCN(C(=O)CN1C(=O)c2ccccc2C1=O)c1nc2cc3c(cc2s1)OCCO3,inactive
16,O=C(COc1ccccc1Cl)N1CCCCCCC1,inactive
17,O=C(Nc1cccnc1)c1cc(Cl)ccc1Cl,inactive
18,CCCCN(CC)CCCNC(=O)CS(=O)(=O)Cc1nc(-c2cccc(OC)c2)oc1C,56 (active)
19,COc1ccc(C(CNC(=O)c2ccc(S(=O)(=O)Nc3ccccc3F)cc2)N(C)C)cc1 (centres undefined),inactive
20,COC(=O)CC(=O)N1CCN(c2ccc(Cl)c(Cl)c2)CC1,inactive
21,COc1ccc(NC(=O)CC2C(=O)NC3CCCCC3N2C(=O)c2ccc(F)cc2)cc1 (centres undefined),inactive
22,O=C(CCCN=C1NS(=O)(=O)c2ccccc21)OCC(=O)c1ccc(F)c(F)c1,50 (active)

row,SMILES,B-score
1,C/C=C(\C)C(=O)NCCN1C2=NC[C@H](Cc3ccc(O)cc3)N2C[C@@H]1Cc1ccc(OC)cc1,inactive
2,C=CCNC(=O)C12CC3CC(C1)CC(C(=O)NCC=C)(C3)C2,inactive
3,COc1ccc(C(CNCC(=O)Nc2ccccc2F)N(C)C)cc1 (centres undefined),108 (active)
4,COc1ccc(Cl)cc1S(=O)(=O)N1CCC(O)(c2ccc(Cl)cc2)CC1,inactive
5,C/C(=N/OC(=O)c1ccc(Br)cc1)c1ccc(C)cc1,inactive
6,c1ccc(C2CCC(N3CCC(N4CCCCC4)CC3)CC2)cc1 (centres undefined),123 (active)
7,COc1ccc2c(c1)SC(C)CC2=O (centres undefined),inactive
8,COc1ccc(Cl)cc1NC(=O)CNc1ccccc1F,inactive
9,O=C(OCCN=C1NS(=O)(=O)c2ccccc21)c1cccc([N+](=O)[O-])c1,inactive
10,COCC(=O)Nc1ccc(Br)cc1,inactive
11,CCN(CC(=O)Nc1ccc(S(=O)(=O)N2CCCC2)cc1)CC(=O)Nc1cccc(OC)c1,inactive
12,CC(C)N1CCC(NC(=O)Nc2ccccc2)CC1,inactive
13,O=S(=O)(Oc1ccccc1C(=S)N1CCOCC1)c1ccc(Cl)cc1,inactive
14,COc1ccc(N(CC(=O)N2CCCCCC2)S(=O)(=O)c2ccccc2)cc1,inactive
15,COC(=O)c1cc(N2CCNCC2)nc2ccccc12,87 (active)
16,Cc1ccc(CN2CCN(c3ccccc3Cl)CC2)o1,inactive
17,CCCn1c(CCNc2nc(-c3ccc(OC)cc3)cs2)nc2ccccc21,inactive
18,Cc1cc(C(=O)Nc2ccccc2N2CCOCC2)c2ccccc2n1,inactive
19,CC(NC(=O)COC(=O)c1ccc(Cl)cc1O)c1ccc(F)cc1 (centres undefined),inactive
20,Cc1[nH]n(-c2cccc(Cl)c2)c(=O)c1/C=N/n1c(C)nc2ccccc2c1=O,inactive
21,CC(=O)c1ccc(N2CCN(C(=O)CCc3ccccc3)CC2)cc1,inactive
